# Reference: ChEMBL document CHEMBL1817650, “Fragment-based drug design and drug repositioning using multiple ligand simultaneous docking (MLSD): identifying celecoxib and template compounds as novel inhibitors of signal transducer and activator of transcription 3 (STAT3)” (J Med Chem, 2011)
# Activity calls are given as the source filed them. No cut-off for these calls is given here.
# Assays:
# [1] = target: Signal transducer and activator of transcription 3 (Homo sapiens) (UniProt P40763); experiment: Inhibition of IL-6-induced STAT3 phosphorylation in human PANC1 cells at 25 to 50 µM pretreated 2 hrs prior to IL-6 challenge measured after 30 mins; type: cell-based; conditions: PANC-1
# Chain of Signal transducer and activator of transcription 3 (Homo sapiens) (P40763 whole entry, the tested form may be a part): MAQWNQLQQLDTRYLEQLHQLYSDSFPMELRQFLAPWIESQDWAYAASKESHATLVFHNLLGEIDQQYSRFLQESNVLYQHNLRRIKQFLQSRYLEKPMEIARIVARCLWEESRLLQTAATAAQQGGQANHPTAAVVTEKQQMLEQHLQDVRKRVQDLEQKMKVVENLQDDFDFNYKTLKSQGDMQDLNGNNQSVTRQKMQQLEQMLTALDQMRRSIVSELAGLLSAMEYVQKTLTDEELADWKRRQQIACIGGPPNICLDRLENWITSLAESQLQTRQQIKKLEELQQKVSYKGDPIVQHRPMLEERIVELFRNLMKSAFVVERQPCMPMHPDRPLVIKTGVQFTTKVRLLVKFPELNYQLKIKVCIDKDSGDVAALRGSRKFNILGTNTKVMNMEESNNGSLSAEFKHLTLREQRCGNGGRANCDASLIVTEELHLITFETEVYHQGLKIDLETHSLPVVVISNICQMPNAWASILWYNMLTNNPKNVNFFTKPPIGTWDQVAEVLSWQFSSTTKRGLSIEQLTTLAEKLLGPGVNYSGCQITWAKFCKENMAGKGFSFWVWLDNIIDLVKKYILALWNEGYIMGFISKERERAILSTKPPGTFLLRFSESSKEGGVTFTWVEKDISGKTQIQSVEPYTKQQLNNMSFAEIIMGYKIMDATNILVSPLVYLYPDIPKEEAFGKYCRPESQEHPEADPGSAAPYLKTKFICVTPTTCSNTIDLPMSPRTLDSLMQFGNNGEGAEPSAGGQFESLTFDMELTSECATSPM
# How it was run: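 PANC-1 cells were serum-starved for 24 h, then pretreated with 25 or 50 μM compound for 2 h. They were then stimulated with IL-6 at 50 ng/ml for 30 min, and STAT3 phosphorylation was assessed.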
# HCT-116 [2] = experiment: Anticancer activity against human HCT116 cells after 72 hrs by MTT assay; type: functional, cell-based; conditions: HCT-116, 72 h
# How it was run: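 HCT-116 cells, 3,000 per well, given escalating concentrations (5–160 μM or 1–75 μM depending on compound) in triplicate with 10% FBS. Incubation was 72 h at 37°C, then MTT viability read-out at 595 nm absorbance. IC50 was derived by curve fitting.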
# HCT-116 [3] = experiment: Inhibition of STAT3 protein expression in COX2-negative human HCT116 cells at 10 to 50 uM after 24 hrs by Western blot analysis
# [4] = target: Signal transducer and activator of transcription 3 (Homo sapiens) (UniProt P40763); experiment: Inhibition of STAT3 SH2 domain phosphorylation at Tyr705 in COX2-negative human HCT116 cells after 24 hrs by Western blot analysis; conditions: HCT-116
# [5] = target: Signal transducer and activator of transcription 1 (Homo sapiens) (UniProt P42224); experiment: Inhibition of interferon gamma induced STAT1 phosphorylation in human PANC1 cells at […] pretreated 2 hrs prior to interferon-gamma challenge measured after 30; conditions: PANC-1
# Chain of Signal transducer and activator of transcription 1 (Homo sapiens) (P42224 whole entry, looked up): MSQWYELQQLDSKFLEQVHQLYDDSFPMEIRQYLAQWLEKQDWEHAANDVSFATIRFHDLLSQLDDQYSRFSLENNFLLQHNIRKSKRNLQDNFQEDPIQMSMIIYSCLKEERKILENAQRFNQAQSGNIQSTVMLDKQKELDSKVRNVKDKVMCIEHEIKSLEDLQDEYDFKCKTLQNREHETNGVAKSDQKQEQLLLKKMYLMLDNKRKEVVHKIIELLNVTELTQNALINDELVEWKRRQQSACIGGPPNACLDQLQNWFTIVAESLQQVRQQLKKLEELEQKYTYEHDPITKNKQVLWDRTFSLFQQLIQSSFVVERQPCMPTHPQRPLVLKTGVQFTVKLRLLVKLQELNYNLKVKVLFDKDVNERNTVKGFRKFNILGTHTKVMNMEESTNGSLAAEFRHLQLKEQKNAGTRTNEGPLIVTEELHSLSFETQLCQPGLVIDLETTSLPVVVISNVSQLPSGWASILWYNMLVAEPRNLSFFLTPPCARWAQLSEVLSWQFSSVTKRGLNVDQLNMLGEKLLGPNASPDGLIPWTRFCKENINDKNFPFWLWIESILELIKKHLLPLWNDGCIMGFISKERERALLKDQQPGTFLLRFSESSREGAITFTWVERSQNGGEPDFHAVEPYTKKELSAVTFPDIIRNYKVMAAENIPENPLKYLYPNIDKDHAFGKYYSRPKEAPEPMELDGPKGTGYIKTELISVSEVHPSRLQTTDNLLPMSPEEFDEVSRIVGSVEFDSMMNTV
Compound,inhibition [1],IC50 (HCT-116 [2]),inhibition (HCT-116 [3]),inhibition [4],inhibition [5]
Cc1ccc(-c2cc(C(F)(F)F)nn2-c2ccc(S(N)(=O)=O)cc2)cc1 [CELECOXIB],Active,43.3 µM,inactive,Dose-dependent effect,inactive
NS(=O)(=O)c1ccc(-n2nc(C(=O)NN3CCCCC3)cc2-c2ccc(-c3ccccc3)cc2)cc1,,10.1 µM,inactive,Dose-dependent effect,
Cc1ccc(Cc2cc(-c3ccc(Br)cc3)n(-c3ccc(S(N)(=O)=O)cc3)n2)cc1,,9.7 µM,inactive,Dose-dependent effect,
